In ChEMBL document CHEMBL3745707 (Bioorg Med Chem, 2016):
Active and inactive are the calls of the source. No cut-off for these calls is given here.

Columns and labels:
[1] = cells; type: functional, cell-based; settings: Homo sapiens, DU-145, 72 h
[2] = test system: K562; experiment: cells; type: functional, cell-based; settings: Homo sapiens, K562, 72 h
[3] = target: T1, Serine/threonine-protein kinase PLK2 (Homo sapiens, UniProt Q9NYY3); experiment: Inhibition of human recombinant PLK2 using recombinant dephosphorylated bovine alpha- casein as substrate after 30 mins by scintillation counting analysis in presence of gamma-32P-ATP
Target sequence in this assay (Q9NYY3 whole entry): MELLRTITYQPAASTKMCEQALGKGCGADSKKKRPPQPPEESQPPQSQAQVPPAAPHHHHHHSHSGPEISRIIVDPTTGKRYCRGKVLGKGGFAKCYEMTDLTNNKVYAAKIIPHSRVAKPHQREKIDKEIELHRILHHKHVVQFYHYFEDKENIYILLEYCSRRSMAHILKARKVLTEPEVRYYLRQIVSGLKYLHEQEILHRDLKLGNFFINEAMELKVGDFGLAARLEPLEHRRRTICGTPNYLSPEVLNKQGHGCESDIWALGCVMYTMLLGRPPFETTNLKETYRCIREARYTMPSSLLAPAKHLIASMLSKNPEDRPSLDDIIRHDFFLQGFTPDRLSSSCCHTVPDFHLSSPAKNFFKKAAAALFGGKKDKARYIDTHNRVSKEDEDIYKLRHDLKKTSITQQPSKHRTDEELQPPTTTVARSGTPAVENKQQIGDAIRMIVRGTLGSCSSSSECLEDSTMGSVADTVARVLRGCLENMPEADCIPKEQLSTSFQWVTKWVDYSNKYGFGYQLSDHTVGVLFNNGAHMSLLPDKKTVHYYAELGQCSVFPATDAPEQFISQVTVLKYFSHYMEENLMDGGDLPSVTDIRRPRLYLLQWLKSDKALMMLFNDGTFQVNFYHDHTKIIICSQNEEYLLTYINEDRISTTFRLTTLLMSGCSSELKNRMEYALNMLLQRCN

[4] = test system: HeLa; experiment: cells; type: functional; settings: Homo sapiens, 72 h
[5] = test system: MCF7; experiment: cells; type: functional; settings: Homo sapiens, MCF7, 72 h
[6] = test system: SK-MEL-28; experiment: cells; type: functional; settings: Homo sapiens, SK-MEL-28, 72 h
[7] = test system: A549; experiment: cells; type: functional; settings: Homo sapiens, A549, 72 h
[8] = cells; type: functional; settings: Homo sapiens, SK-OV-3, 72 h
[9] = test system: Raji; experiment: cells; type: functional; settings: Homo sapiens, 72 h
[10] = cells; type: functional; settings: Homo sapiens, BT-474, 72 h
[11] = target: T2, Tubulin (Bos taurus) (UniProt Q6B856+Q862L2+Q862F3); experiment: Inhibition of bovine MAP rich tubulin polymerization at 10 uM measured every 2 mins for 30 mins by UV-visible spectrophotometric analysis; type: protein assay
In short: (§1)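 MAP-rich bovine tubulin at 1.5 mg/mL in 80 mM PIPES pH 6.9, 1 mM GTP, 0.5 mM EGTA, 2 mM MgCl₂. Briefly preincubated with agent or DMSO, then polymerized at 37 °C in a spectrophotometer. Absorbance recorded every 2 min for 30 min; n = 3.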

[12] = cells; type: functional; settings: Homo sapiens, COLO 205, 72 h
[13] = test system: U2OS; experiment: Induction of apoptosis in human U2OS cells assessed as increase in caspase 3/7 activity after 24 hrs by caspase Glo assay; type: functional, cell-based
In short: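 U2OS cells (DMEM, 10% FBS, 37 °C, 5% CO₂) plated at 1–3 × 10⁴ cells/well, left overnight, then exposed 24 h to increasing concentrations, with DMSO control. Caspase 3/7 activity read by Caspase-Glo luminescence; viability measured in parallel with Cell Titer Blue fluorescence.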

[14] = cells; type: functional; settings: Homo sapiens, Granta-519, 72 h
[15] = cells; type: functional; settings: Homo sapiens, MIA PaCa-2, 72 h
[16] = cells; type: functional, U-87MG ATCC; settings: Homo sapiens, U-87 MG, 72 h
[17] = test system: U2OS; experiment: cells; type: functional; settings: Homo sapiens, 72 h
[18] = test system: NCI-H1975; experiment: cells; type: functional; settings: Homo sapiens, NCI-H1975, 72 h
[19] = target: T1, Serine/threonine-protein kinase PLK2
Target sequence in this assay (Q9NYY3 whole entry, looked up): as the sequence (Q9NYY3 whole entry) above

[20] = target: T2, Tubulin (Bos taurus); experiment: Inhibition of bovine MAP rich tubulin polymerization at 1 uM measured every 2 mins for 30 mins by UV-visible spectrophotometric analysis; type: protein assay
In short: as §1

| SMILES | IC50 [1] | IC50 [2] | further results |
| --- | --- | --- | --- |
| Cn1c(=O)c(S(=O)(=O)c2ccc(F)cc2)cc2cnc(Nc3cccc4[nH]ccc34)nc21 | 750 nM | 750 nM | IC50 [3]: 6080 nM |
| Cn1c(=O)c(S(=O)(=O)c2ccc(F)cc2)cc2cnc(Nc3ccc4[nH]ccc4c3)nc21 | 300 nM | 200 nM | GI50 [4]: 75 nM; GI50 [5]: 250 nM; GI50 [6]: 300 nM; GI50 [7]: 200 nM; GI50 [8]: 200 nM; GI50 [9]: 100 nM; GI50 [10]: 200 nM; inhibition [11]: Active; GI50 [12]: 200 nM; Activity [13]: Dose-dependent effect; GI50 [14]: 60 nM; GI50 [15]: 75 nM; GI50 [16]: 400 nM; GI50 [17]: 55 nM; GI50 [18]: 100 nM; IC50 [3]: 1070 nM |
| Cn1c(=O)c(S(=O)(=O)c2ccc(F)cc2F)cc2cnc(Nc3ccccn3)nc21 | 75000 nM | 35000 nM |  |
| Cn1c(=O)c(S(=O)(=O)c2ccc(Cl)cc2)cc2cnc(Nc3cnc4ccccc4c3)nc21 | 15000 nM | 15000 nM |  |
| Cn1c(=O)c(S(=O)(=O)c2ccc(F)cc2)cc2cnc(Nc3ccc4[nH]ncc4c3)nc21 | 5000 nM | 10000 nM |  |
| Cn1c(=O)c(S(=O)(=O)c2ccc(F)cc2)cc2cnc(Nc3ccc4[nH]cnc4c3)nc21 | 10000 nM | 10000 nM |  |
| Cn1c(=O)c(C(=O)Nc2ccc(F)cc2F)cc2cnc(Nc3ccc4[nH]ccc4c3)nc21 | 5000 nM | 5000 nM |  |
| CC[C@@H]1C(=O)N(C)c2cnc(Nc3ccc(C(=O)NC4CCN(C)CC4)cc3OC)nc2N1C1CCCC1 |  |  | ΔTm [19]: 12.3 °C |
| Cn1c(=O)c(S(=O)(=O)c2ccc(Cl)cc2Cl)cc2cnc(Nc3ccc4[nH]ccc4c3)nc21 | 1000 nM | 1000 nM |  |
| COc1ccc(Nc2ncc3cc(S(=O)(=O)c4ccc(C)cc4)c(=O)n(C)c3n2)cc1 | 100000 nM | 75000 nM |  |
| Cn1c(=O)c(S(=O)(=O)c2ccc(OC(=O)CCCCC3SCC4NC(=O)NC43)cc2)cc2cnc(Nc3ccc4[nH]ccc4c3)nc21 (stereo not given) | 150 nM | 600 nM | GI50 [4]: 500 nM; GI50 [5]: 500 nM; GI50 [6]: 500 nM; GI50 [7]: 2500 nM; GI50 [8]: 400 nM; GI50 [9]: 400 nM; GI50 [10]: 250 nM; inhibition [11]: Active; GI50 [12]: 500 nM; GI50 [14]: 500 nM; GI50 [15]: 100 nM; GI50 [16]: 1000 nM; GI50 [17]: 350 nM; GI50 [18]: 750 nM |
| O=c1c(S(=O)(=O)c2ccc(F)cc2F)cc2cnc(Nc3ccc4[nH]ccc4c3)nc2n1CC1CC1 | 1000 nM | 1000 nM |  |
| Cn1ccc2cc(Nc3ncc4cc(S(=O)(=O)c5ccc(F)cc5F)c(=O)n(C)c4n3)ccc21 | 750 nM | 750 nM |  |
| Cn1c(=O)c(S(=O)(=O)Cc2ccc(F)cc2)cc2cnc(Nc3ccc4[nH]ccc4c3)nc21 | 30000 nM | 30000 nM |  |
| Cn1c(=O)c(S(=O)(=O)c2ccc(N)cc2F)cc2cnc(Nc3ccc4[nH]ccc4c3)nc21 | 8000 nM | 1500 nM |  |
| Cn1c(=O)c(S(=O)(=O)c2ccc(F)cc2F)cc2cnc(Nc3ccc4c(c3)CC(=O)N4)nc21 | 100000 nM | 15000 nM |  |
| Cn1c(=O)c(S(=O)(=O)c2ccc(F)cc2)cc2cnc(Nc3ccc4cc[nH]c4c3)nc21 | 10000 nM | 10000 nM |  |
| Cc1cc2cc(Nc3ncc4cc(S(=O)(=O)c5ccc(F)cc5F)c(=O)n(C)c4n3)ccc2[nH]1 | 750 nM | 750 nM |  |
| Cn1c(=O)c(S(=O)(=O)c2ccc(F)cc2F)cc2cnc(Nc3ccncn3)nc21 | 50000 nM | 30000 nM |  |
| O=c1c(S(=O)(=O)c2ccc(F)cc2F)cc2cnc(Nc3ccc4[nH]ccc4c3)nc2n1C1CCCC1 | 5000 nM | 5000 nM |  |
| Cn1c(=O)c(S(=O)(=O)c2ccc([N+](=O)[O-])cc2F)cc2cnc(Nc3ccc4[nH]ccc4c3)nc21 | 400 nM | 200 nM |  |

| SMILES | IC50 [1] | IC50 [2] | further results |
| --- | --- | --- | --- |
| COc1ccc(S(=O)(=O)c2cc3cnc(Nc4ccc5[nH]ccc5c4)nc3n(C)c2=O)cc1 | 500 nM | 300 nM | IC50 [3]: 350 nM |
| Cn1c(=O)c(S(=O)(=O)c2ccc(F)cc2F)cc2cnc(Nc3ccc4[nH]ncc4c3)nc21 | 30000 nM | 50000 nM |  |
| COc1ccc(S(=O)(=O)c2cc3cnc(Nc4cccc5[nH]ccc45)nc3n(C)c2=O)cc1 | 5000 nM | 5000 nM |  |
| Cn1c(=O)c(S(=O)(=O)c2ccc(Cl)cc2)cc2cnc(Nc3ccc4[nH]ccc4c3)nc21 | 250 nM | 100 nM |  |
| Cn1c(=O)c(S(=O)(=O)c2ccc(F)cc2F)cc2cnc(Nc3cccc4[nH]ccc34)nc21 | 750 nM | 1500 nM |  |
| Cn1c(=O)c(S(=O)(=O)c2ccc(O)cc2)cc2cnc(Nc3ccc4[nH]ccc4c3)nc21 | 250 nM | 100 nM | GI50 [4]: 750 nM; GI50 [5]: 500 nM; GI50 [6]: 500 nM; GI50 [7]: 750 nM; GI50 [8]: 750 nM; GI50 [9]: 500 nM; GI50 [10]: 200 nM; inhibition [11]: Active; GI50 [12]: 250 nM; GI50 [14]: 250 nM; GI50 [15]: 100 nM; GI50 [16]: 1000 nM; GI50 [17]: 350 nM; GI50 [18]: 750 nM; IC50 [3]: 470 nM |
| Cc1ccc(S(=O)(=O)c2cc3cnc(Nc4cnc5c(c4)CC(=O)N5)nc3n(C)c2=O)cc1 | 15000 nM | 15000 nM |  |
| Cn1c(=O)c(S(=O)(=O)c2ccc(Br)cc2)cc2cnc(Nc3ccc4[nH]ccc4c3)nc21 | 5000 nM | 5000 nM |  |
| Cn1c(=O)c(C(=O)Nc2ccc(F)cc2)cc2cnc(Nc3ccc4[nH]ccc4c3)nc21 | 5000 nM | 5000 nM |  |
| Cn1c(=O)c(S(=O)(=O)c2ccc(F)cc2)cc2cnc(Nc3cnc4[nH]ccc4c3)nc21 | 500 nM | 750 nM |  |
| Cn1c(=O)c(S(=O)(=O)Nc2ccc(F)cc2F)cc2cnc(Nc3ccc4[nH]ccc4c3)nc21 | 5000 nM | 5000 nM |  |
| Cn1c(=O)c(S(=O)(=O)c2ccc(F)cc2)cc2cnc(Nc3ccc4occc4c3)nc21 | 5000 nM | 5000 nM |  |
| CC[C@]1(O)C[C@H]2CN(CCc3c([nH]c4ccccc34)[C@@](C(=O)OC)(c3cc4c(cc3OC)N(C=O)[C@H]3[C@@](O)(C(=O)OC)[C@H](OC(C)=O)[C@]5(CC)C=CCN6CC[C@]43[C@@H]65)C2)C1 |  |  | inhibition [20]: Active |
| Cc1ccc(S(=O)(=O)c2cc3cnc(Nc4cccc5cccnc45)nc3n(C)c2=O)cc1 | 10000 nM | 10000 nM |  |
| Cc1ccc(S(=O)(=O)c2cc3cnc(Nc4ccc5[nH]ccc5c4)nc3n(C)c2=O)cc1 | 750 nM | 750 nM |  |
| COc1ccc(Nc2ncc3cc(S(=O)(=O)c4ccc(Cl)cc4)c(=O)n(C)c3n2)cc1 | 30000 nM | 15000 nM |  |
| Cn1c(=O)c(S(=O)(=O)Nc2ccc(F)cc2)cc2cnc(Nc3ccc4[nH]ccc4c3)nc21 | 5000 nM | 5000 nM |  |
| Cn1c(=O)c(S(=O)(=O)c2ccc(F)cc2F)cc2cnc(Nc3cnc4[nH]ccc4c3)nc21 | 750 nM | 750 nM |  |
| Cn1c(=O)c(S(=O)(=O)c2ccccc2)cc2cnc(Nc3ccc4[nH]ccc4c3)nc21 | 5000 nM | 1000 nM | IC50 [3]: 1230 nM |
| COC(=O)Cn1c(=O)c(S(=O)(=O)c2ccc(F)cc2F)cc2cnc(Nc3ccc4[nH]ccc4c3)nc21 | 10000 nM | 5000 nM |  |
| Cn1c(=O)c(S(=O)(=O)c2ccc(Cl)cc2)cc2cnc(Nc3cnc4[nH]ccc4c3)nc21 | 5000 nM | 5000 nM |  |
